# Laboratory results published in ChEMBL document CHEMBL4706740, “Structure-Activity Study of Nitazoxanide Derivatives as Novel STAT3 Pathway Inhibitors” (ACS Med Chem Lett, 2021).
# pIC50: −log10 of the molar value. Activity calls are given as the source filed them. No cut-off for these calls is given here.
# How the values were obtained:
# [1] = target: Signal transducer and activator of transcription 3 (Homo sapiens) (UniProt P40763); assay: Inhibition of STAT3 transcriptional activity in human HeLa cells assessed as downregulation of cyclin D1 expression upto 80 uM after 24 hrs by western blot analysis; format: cell-based; settings: dose microM <=80, time […]
# Sequence of Signal transducer and activator of transcription 3 (Homo sapiens) (P40763 whole entry): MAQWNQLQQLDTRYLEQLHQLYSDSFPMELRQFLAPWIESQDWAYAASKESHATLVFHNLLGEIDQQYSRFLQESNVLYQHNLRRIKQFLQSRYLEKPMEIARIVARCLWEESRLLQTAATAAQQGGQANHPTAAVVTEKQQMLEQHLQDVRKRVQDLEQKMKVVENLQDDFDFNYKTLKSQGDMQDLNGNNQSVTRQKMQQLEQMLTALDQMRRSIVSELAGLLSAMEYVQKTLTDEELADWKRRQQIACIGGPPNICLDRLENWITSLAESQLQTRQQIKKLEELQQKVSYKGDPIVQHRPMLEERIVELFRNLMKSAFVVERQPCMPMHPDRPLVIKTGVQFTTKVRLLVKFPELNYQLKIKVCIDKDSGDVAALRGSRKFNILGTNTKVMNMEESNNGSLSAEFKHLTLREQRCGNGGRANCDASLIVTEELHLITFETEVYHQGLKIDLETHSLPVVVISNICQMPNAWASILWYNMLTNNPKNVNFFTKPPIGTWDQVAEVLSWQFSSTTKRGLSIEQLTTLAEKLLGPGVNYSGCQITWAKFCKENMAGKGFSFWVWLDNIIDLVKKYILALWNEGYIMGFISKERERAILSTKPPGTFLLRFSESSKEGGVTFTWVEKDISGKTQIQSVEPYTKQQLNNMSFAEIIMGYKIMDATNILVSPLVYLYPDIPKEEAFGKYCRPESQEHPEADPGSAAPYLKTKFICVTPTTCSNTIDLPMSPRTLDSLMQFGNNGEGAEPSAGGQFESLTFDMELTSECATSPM
# How it was run: (§1)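 HeLa cells treated 24 h with a concentration series. Total cell lysates probed by Western blot with specific antibodies for the STAT3 target gene products cyclin D1, c-Myc and survivin.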
# HeLa [2] = assay: Induction of cell cycle arrest in human HeLa cells assessed as accumulation at G0/G1 phase at 20 uM measured after 24 hrs by flow cytometry analysis (reference value: 54.16%); format: functional
# HeLa [3] = assay: Antiproliferative activity against human HeLa cells assessed as cell growth inhibition measured after 48 hrs by MTT assay; format: functional, cell-based
# How it was run: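 Growth was read by MTT assay, and IC50 was taken from the dose–response curve. Values are averages of three independent experiments.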
# HeLa [4] = assay: Effect on Jak2 level in human Hela cells upto 80 uM after 24 hrs by Western blot analysis; format: functional, cell-based; settings: dose microM <=80, time […]
# [5] = target: Signal transducer and activator of transcription 3 (Homo sapiens) (UniProt P40763); assay: Inhibition of STAT3 in human HeLa cells assessed as decrease in phosphorylation of STAT3 at Tyr705 upto 80 uM measured after 6 hrs by Western blot analysis; format: cell-based; settings: dose microM <=80, time 6.0 hrs
# How it was run: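 Time course in HeLa cells given 80 μM compound, sampled from 15 min onward through multiple hours; parallel runs at 20 and 40 μM. Total cell lysates Western blotted for p-STAT3 (Tyr705), p-STAT3 (Ser727) and total STAT3.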
# HL-60 = assay: Antiproliferative activity against human HL60 cells assessed as cell growth inhibition measured after 48 hrs by MTT assay; format: functional, cell-based; settings: HL-60, 48 h
# HeLa [6] = assay: Cytotoxicity against human HeLa cells assessed as inhibition of cell viability measured after 48 hrs by MTT assay; format: functional, cell-based
# How it was run: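 Growth was read by MTT assay and IC50 taken from dose–response curves. Values are averages of three independent experiments.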
# HeLa [7] = assay: Induction of cell cycle arrest in human HeLa cells assessed as accumulation at S phase at 20 uM measured after 24 hrs by flow cytometry analysis (reference value: 34.04%); format: functional
# HeLa [8] = assay: Induction of apoptosis in human HeLa cells assessed as viable cells at 20 uM incubated for 24 hrs by Annexin V-FITC/PI staining based flow cytometry (reference value: 92.45%); format: functional; settings: read-out: Activity
# HeLa [9] = assay: Induction of apoptosis in human HeLa cells assessed as viable cells at 10 uM incubated for 24 hrs by Annexin V-FITC/PI staining based flow cytometry (reference value: 92.45%); format: functional; settings: read-out: Activity
# [10] = AUC (0 to infinity) in Sprague-Dawley rat at 5 mg/kg, iv; format: ADME, organism-based; set-up: route intravenous, time infinity, dose 5 mg/kg; settings: in vivo
# How it was run: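 Rats, n = 3 per group, received a single dose either intragastrically (25 mg/kg) or intravenously (5 mg/kg). Plasma concentration–time curves were used to derive t1/2α, t1/2β, Vd/F, CL/F, AUC0–∞, Tmax and Cmax. Absolute oral bioavailability was calculated from the ig and iv data.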
# HeLa [11] = assay: Induction of cell cycle arrest in human HeLa cells assessed as accumulation at S phase at 10 uM measured after 24 hrs by flow cytometry analysis (reference value: 34.04%); format: functional
# HeLa [12] = assay: Induction of cell cycle arrest in human HeLa cells assessed as accumulation at G2/M phase at 10 uM measured after 24 hrs by flow cytometry analysis (reference value: 11.81%); format: functional
# [13] = target: Signal transducer and activator of transcription 3 (Homo sapiens) (UniProt P40763); assay: Inhibition of STAT3 transcriptional activity in human HeLa cells assessed as downregulation of c-Myc expression upto 80 uM after 24 hrs by western blot analysis; format: cell-based; settings: dose microM <=80, time […]; how it was run: as §1
smiles,measurement,setting,value
CC(=O)Oc1ccccc1C(=O)Nc1ncc([N+](=O)[O-])s1 [NITAZOXANIDE],inhibition,[1],Dose-dependent effect
same,Activity,HeLa [2],69.88%
same,pIC50,HeLa [3],4.46
same,Activity,HeLa [4],inactive
same,inhibition,[5],inactive
same,pIC50,HL-60,4.70
same,pIC50,HeLa [6],4.46
same,Activity,HeLa [7],21.84%
same,viability at 20 µM,HeLa [8],84.1%
same,viability at 10 µM,HeLa [9],92.3%
same,AUC(0-inf),[10],11200 ng·h/mL
same,Activity,HeLa [11],28.45%
same,Activity,HeLa [12],9.59%
same,inhibition,[13],Dose-dependent effect
